Source: the EternaBench riboswitch data

Test system: MS2 coat protein
Experiment: apparent Kd, MS2 coat protein; higher = weaker binding; RNA-MaP array; FMN 200 µM where present
How it was run: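 On Illumina sequencing-chip clusters, designs were transcribed by stalled E. coli RNA polymerase and titrated with SNAP-549-labelled MS2 coat protein (0.7 or 1.5 nM, doubling to 3 µM), without and then with constant ligand, in 100 mM Tris-HCl pH 7.5, 80 mM KCl, 4 mM MgCl2, BSA, DTT, yeast tRNA and Tween-20. Apparent Kd is the median of filtered per-cluster curve fits to green signal normalised to red-channel RNA signal and control-cluster median Fmax.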

[1] = designed as: ON switch for flavin mononucleotide, no ligand
[2] = ligand present: flavin mononucleotide, designed as: ON switch for flavin mononucleotide
[3] = designed as: OFF switch for flavin mononucleotide, no ligand
[4] = ligand present: flavin mononucleotide, designed as: OFF switch for flavin mononucleotide

Sequence	apparent Kd [1]	apparent Kd [2]	apparent Kd [3]	apparent Kd [4]
CCGGGACAUGAGGAUCACCCAUGUUUCGUUUGUAGUAAAACACAGGAUAUGAUGAAACAGGUUUCUCAGAAGGGUGUUCCGAAA	81.3 nM	55.3 nM	–	–
UGUGCCUCGAGAGGAUAUUACAUGAGGAUCACCCAUGUAACAGAGGUGGAAACACCUCUGAAAUGUAAGAAGGCUCGAGGCACA	–	–	19.1 nM	29.6 nM
GAGAAGUCAGGAUAUGCAUGGCGGGACUUGCGUCGUGGCGUGCAGAAGGGACAUGAGGAUCACCCAUGUAAAGC	–	–	45.4 nM	39.5 nM
AAAAAACAUGAGGAUCACCCAUGUGAGGAUAUGACGUAAAUAAAGAAAGAAGAAAUCGUCAGAAGGCACACCUA	–	–	52.7 nM	79.3 nM
UUUUAACAUGAGGAUCACCCAUGUGAGGAUAUCGAAAUUUAUAUUAAUAUUAAUUAUACGAGAAGGCACAUUUU	–	–	83.6 nM	82.8 nM
AUACAUCUUCGAGGAUAUCGGUGAUAAAUUUUACGAGAAGGCGAUGAAAGAUAUAAUCUUAUAUACAUGAGGAUCACCCAUGUU	26 nM	24.1 nM	–	–
AUCAUGUAAGGAUAUCUUACAUGUGACUUCGGUCACAGUUAAGAGAAGGUACAUGAGGAUCACCCAUGUAUAAC	–	–	28 nM	45.3 nM
AGAUUAUGAGGAUAUCGAGUUUAGUACAUGAGGAUCACCCAUGUUAUCCAGGUCUCGUUUCGAGAAGGCAUGAUUC	–	–	33.5 nM	30.9 nM
UCAUAUAUACAAGGAUAUCAAUUAUAUACACAUCCUACAUGAGGAUCACCCAUGUUUUAUUUUUUUGAGAAGGUGUAUUGUCGG	24.1 nM	32.1 nM	–	–
AAAAAAAAUGUGUAGGAUAUCAGUAAAAAUACAUGAGGAUCACCCAUGUUCAAAAAAAAAAAAACUGAGAAGGACACGGGAAGUCC	48.5 nM	30.3 nM	–	–
AGAUAACAUGAGGAUCACCCAUGUGAGGAUAUUUACUCAAGAGCUUCGGCUCUCAGGUGAAGAAGGCACAAUGA	–	–	55.9 nM	83.4 nM
UACAUGAGGAUCACCCAUGUUUUGUCGUGUAUGGUAUUUAUCUAGGAUAUCAAGUUGUUUAUUUAUGAGAAGGAGAAUAUUAAU	–	–	34.3 nM	38.1 nM
CUUUUGUGAGGAUAUCAGUAGUAGAACAAUAGUACUACUACUGAGAAGGCACAUGAGGAUCACCCAUGUUUCUC	–	–	62.3 nM	302 nM
UUACAUACAAAGGUACAUGAGGAUCACCCAUGUUUGUUGGGAAGAAGGGUAACAGUACUACAUAUAUAGGAUAUUUCACAAAUG	106 nM	73.4 nM	–	–
GGGUACAUCGGAGGAUAUCAUGUAAAUACAUGAGGAUCACCCAUGUCGAUGGAGACAUCGAAGAUUGAGAAGGCCGAUGUACCG	16.8 nM	5.6 nM	–	–
GGGCCGAUAGGAUAUACAUGAGGAUCACCCAUGUAUGCUUAGAAGCGGCAAUCCUUAUGUAGAAGGGUCAGGCU	–	–	37.1 nM	33.4 nM
GGAGCCGGCACCGAGGAUAUUCAUAUUAAAACAUGAGGAUCACCCAUGUACCGCAGAAGCGGUUGGGAGAAGGCGGAUCGGCUCG	691 nM	42.1 nM	–	–
UUUUUGUGAGGAUAUGCGUAGUAGAACAAUAGUACUACUACGUAGAAGGCACAUGAGGAUCACCCAUGUUCCUC	–	–	37.8 nM	254 nM
GUACCUUAUGAGAAGGCGAUCAUAAAACAUGAUCGAGGAUAUCAUGAAAACAUGAGGAUCACCCAUGUAUGGGUAUUAUGGUAC	37.3 nM	16.7 nM	–	–

Sequence	apparent Kd [1]	apparent Kd [2]	apparent Kd [3]	apparent Kd [4]
GUAGUGUAUGUAGGAUAUGUGAAGCAAAGCUUCACAGAAGGACAUGAGGAUCACCCAUGUAUUACAGUCAGCAAUCUGACUGUU	–	–	39.8 nM	137 nM
AUACCACGAGGAUAUCGUCUAUUUCACAUGAGGAUCACCCAUGUUAUCCUUGUUUCGUUUCGAGAAGGCGUGUUUU	–	–	47.5 nM	110 nM
GACUUGGCUACAUGAGGAUCACCCAUGUUUGACUGGAUCGAUUAGGAUAUAGUGAUUUGCAACAAUUAGAAGGGAUGUUUACGG	23 nM	28.8 nM	–	–
AUCGUUCGAGAGAAGGGAACAUGAGGAUCACCCAUGUUACCUCACCUGGUGACGGAACUCCAAGUUCAGGAUAUCUCGAGCAAU	–	–	5.38 nM	8.25 nM
GUCUACCUAGGAUAUACAUGAGGAUCACCCAUGUACAGUUUCGUCUAGGGAUACUCGCGUAGAAGGAGGUAGAU	–	–	32.2 nM	22.9 nM
AAUUUUGCAGGAUAUGCGCAGCGUUUAGCCACACUAUGGAAACAUGAGGAUCACCCAUGUAGAAGGGCAGAGAU	–	–	26.4 nM	20.8 nM
AUUUUUAAGGUAGGAUAUAGUAUGAUGGUUUAAUUAGAAGGAUCUCACAUGAGGAUCACCCAUGUAAUAGGAUUACCCAUGUAU	–	–	53.7 nM	33.3 nM
AAGCGAGGGACAGGAUAUGCGGCGGAACUCGCCGCAGAAGGGUCGACAUGAGGAUCACCCAUGUCCUUACGCUCCAAGUAGAGG	181 nM	451 nM	–	–
AAAAACAUAGGAUAUACAUGAGGAUCACCCAUGUUAAAAUAAAGAAAGGGAGAAAUAAGUAGAAGGAUGAAAAA	–	–	37.7 nM	40.2 nM
GCUAUCAAUGUCAGGAUAUUUAUUUGGGCUUAAUUGAAGAAGGGACAUGAGGAUCACCCAUGUGGCGCAGAGUU	–	–	36.9 nM	202 nM
CUCGUGUCAGGAUAUCGAUGGCGCCUCCGGGCGCCCGAACGCGAGAAGGGACAUGAGGAUCACCCAUGUAAAAC	–	–	71.8 nM	159 nM
UUCUUCAGGUCAGGAUAUGCACAAGUUCAACGAGCAGAAGGGACAUGAGGAUCACCCAUGUAAAGGGCACCGGCUAACGUUCGA	–	–	258 nM	182 nM
UGUCGGAGCAGAGGAUAUACAUGAGGAUCACCCAUGUAAAUGAAUGAAGCCUGGAAACAGGCAAUGUAGAAGGCUGCUCCGACA	–	–	17.2 nM	53.7 nM
GUGUAGAUAGGAUAUGCGUGAGUCUAGCGAAGCUAGGCUCUACAUGAGGAUCACCCAUGUAGAAGGGUCUACAC	–	–	21 nM	18.1 nM
GGAUAGUACAGAGGAUAUACGUGCUAGAGAUACUAGCAAAAUUUCCUCACAUGAGGAUCACCCAUGUAGAAGGCUGUCCUAUCG	–	–	5.94 nM	51.8 nM
UAUAUAUAGUAAGGAUAUGUAUAUGUUUUAUAAACAGAAGGUACUGACAUGAGGAUCACCCAUGUUUUAGUGUGGGCAUGUAGA	–	–	58.4 nM	92 nM
AGUGCGUAUGUGAGGAUAUGCUGGUCCUUGGCUCGGCAGAAGGCACAUGAGGAUCACCCAUGUGGUGUCGUACC	–	–	33 nM	151 nM
GGUGGGAAGUAAGGAUAUCGGCCAUAGUUAGGGCGAGAAGGUACAUGAGGAUCACCCAUGUCGUCGCUAGGGACGGGUCCGGCC	–	–	6.54 nM	6.96 nM
GGAUAGGACAGAGGAUAUACGUGCUUGAGAUACUAGCAAAAUUUCCUCACAUGAGGAUCACCCAUGUAGAAGGCUGUCCUAUCG	–	–	20.2 nM	436 nM

Sequence	apparent Kd [1]	apparent Kd [2]	apparent Kd [3]	apparent Kd [4]
AUUUGACACGUAGGAUAUCGCUCAAAUUUAACACGAGAAGGACGAACAUGAGGAUCACCCAUGUAACAUGGUGUAGUUUAUUUG	–	–	62.7 nM	88.1 nM
UUUUACAUAGGAUAUAGUCUUUUUUACAUGAGGAUCACCCAUGUCUCUCUUUUUUUUUUUCUAGAAGGAUGUUUUU	–	–	42.9 nM	30.9 nM
AAUUAUUGAUGAGGAUAUUGUGGUGAAACACCACAAGAAGGCAUUAUACACAUGAGGAUCACCCAUGUGAGCCUGAUGCUUAUG	–	–	16.7 nM	21.2 nM
UGAUCUAUGUAGAAGGCCCAUAUCUAUAUUUAGGGAGGAUAUACAUGAGGAUCACCCAUGUGUAGAGCUGGUGGACUGGUCAGC	–	–	92.8 nM	234 nM
AUCCUGCGAGGAUAUACAUAAUUUUUUUCAUUUGGUUGCGAACAUGAGGAUCACCCAUGUAGAAGGUGCUUCAC	–	–	66.7 nM	62.5 nM
CGAGACCUCACAGGAUAUGCUGGACUUUGUCCAGCAGAAGGGUGAAAACAUGAGGAUCACCCAUGUAUGGUCUCCAAAUUUAAA	182 nM	13.6 nM	–	–
UUAUAUAGUGUGAGGAUAUGCUGGUCCUUGGAUCAGCAGAAGGCACAUGAGGAUCACCCAUGUAGUUAAUUAUA	–	–	32 nM	122 nM
GCGAUUUUUAGAUUUUAAUAAUUUACAGAAGGUGAUAUACUUACAUGAGGAUCACCCAUGUUAUUCAAGGAUAUGUAGAUACUC	308 nM	31 nM	–	–
AAAAAACAUGAGGAUCACCCAUGUAAAAAAAUGGGAGGAUAUACAAAAACGAAAGUCAAAGUAGAAGGCCUGAAAA	119 nM	25.6 nM	–	–
CAGUCUACAGGAUAUACAUGAGGAUCACCCAUGUUUAUCAACCUUCAGUAAUCCACAUGUAGAAGGGUAGACUG	–	–	19.7 nM	21.4 nM
AAAAAACAUGAGGAUCACCCAUGUAAGGAUAUCGUGCAGAAAAAAAAAAAAAACUGCACGAGAAGGUACUUGGA	–	–	81 nM	143 nM
ACGACUAGAGGAUAUACAUGAGGAUCACCCAUGUAACUGUCAGGAAACUGACGGAGAUGUAGAAGGCUAGUCGA	–	–	16.8 nM	37.4 nM
AGACUCUCUGGAGGAUAUCAUAGUCGUUGACUAUGAGAAGGUUAGCUAUCUUACAUGAGGAUCACCCAUGUGAUCUCUCUCGAG	–	–	18.1 nM	14.6 nM
GCUAGGCAUGUCAGGAUAUGCUGAACCUUGGUUCAGCAGAAGGGACAUGAGGAUCACCCAUGUGCCAACCUAGC	–	–	57.4 nM	613 nM
GAUUAACAUGAGGAUCACCCAUGUGAGGAUAUGAACUUGCCCACUUUCCCUUUAGAGUUUAGAAGGCGCAUUCU	–	–	29.8 nM	30.6 nM
AUGUUACAUGAGGAUCACCCAUGUGAGGAUAUGUGUACCGGUAAAAAAGUGUCUGGCCACAGAAGGCAUUUGGA	–	–	29.4 nM	33 nM
UAAGCCGGGUCUGCAUGAGCUUACAUGAGGAUCACCCAUGUAAGAAGGGACGCUACGUUAAAGUGUCAGGAUAUUGCGAACGGG	–	–	5.26 nM	5.73 nM
UACCUGAGGCAAAGCUUUAGGUAUACAUGAGGAUCACCCAUGUAGGAUAUGGUAGGCUUUGCCUACCAGAAGGACAUGUUAAUU	–	–	19.7 nM	55.3 nM
